From ChEMBL document CHEMBL1127451, “Benzoselenazolinone derivatives designed to be glutathione peroxidase mimetics feature inhibition of cyclooxygenase/5-lipoxygenase pathways and anti-inflammatory activity” (1994)

Tests used:
Rattus norvegicus [1] = assay: Tested for acute anti-inflammatory activity of the antirat serum-induced edema in rats at dose of 30 mg/kg at time interval- 1 hr; type: functional
Summary of the method: (§1)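 Fasted Wistar rats (200–240 g), six per group, receive drug orally in 2% gelatin. One hour later, 0.1 mL rabbit antirat serum is injected subplantar into the hind paw. Paw volume is measured by water plethysmometry at injection and at 0.5, 1, 2, 3 and 4 h. Results are percent inhibition of swelling versus vehicle-treated rats.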

Rattus norvegicus [2] = assay: Tested for acute anti-inflammatory activity of the antirat serum-induced edema in rats at dose of 100 mg/kg at time interval- 1 hr; type: functional; summary of the method: as §1
Rattus norvegicus [3] = assay: Tested for acute anti-inflammatory activity of the antirat serum-induced edema in rats at dose of 3 mg/kg at time interval- 2 hr; type: functional; summary of the method: as §1
Rattus norvegicus [4] = assay: Tested for acute anti-inflammatory activity of the antirat serum-induced edema in rats at dose of 3 mg/kg at time interval- 1 hr; type: functional; summary of the method: as §1
Rattus norvegicus [5] = assay: Tested for acute anti-inflammatory activity of the antirat serum-induced edema in rats at dose of 3 mg/kg at time interval- 4 hr; type: functional; summary of the method: as §1
Rattus norvegicus [6] = assay: Tested for acute anti-inflammatory activity of the antirat serum-induced edema in rats at dose of 100 mg/kg at time interval- 0.5 hr; type: functional; summary of the method: as §1
Rattus norvegicus [7] = assay: Tested for acute anti-inflammatory activity of the antirat serum-induced edema in rats at dose of 30 mg/kg at time interval- 2 hr; type: functional; summary of the method: as §1
Rattus norvegicus [8] = assay: Tested for acute anti-inflammatory activity of carrageenan-induced foot edema in rats at dose of 3 mg/kg at time interval- 1 hr; type: functional
Summary of the method: as §1, with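 “2% carrageenan in […]” for “rabbit antirat serum”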

[9] = In vitro glutathione peroxidase activity at 2*10e-7M using hydrogen peroxide, activity given in percentage of ebselen''s activity; type: functional
[10] = In vitro glutathione peroxidase activity at 2*10e-7M using tert-butyl hydroperoxide, activity given in percentage of ebselen''s activity; type: functional
Rattus norvegicus [11] = assay: Tested for acute anti-inflammatory activity of carrageenan-induced foot edema in rats at dose of 3 mg/kg at time interval- 3h; type: functional
Summary of the method: as §1, with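 “2% carrageenan in […]” for “rabbit antirat serum”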

Rattus norvegicus [12] = assay: Tested for acute anti-inflammatory activity of carrageenan-induced foot edema in rats at dose of 100 mg/kg at time interval- 0.5 hr; type: functional
Summary of the method: as §1, with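 “2% carrageenan in […]” for “rabbit antirat serum”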

Rattus norvegicus [13] = assay: Tested for acute anti-inflammatory activity of carrageenan-induced foot edema in rats at dose of 30 mg/kg at time interval- 2 hr; type: functional
Summary of the method: as §1, with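 “2% carrageenan in […]” for “rabbit antirat serum”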

Rattus norvegicus [14] = assay: Tested for acute anti-inflammatory activity of carrageenan-induced foot edema in rats at dose of 30 mg/kg at time interval- 3h; type: functional
Summary of the method: as §1, with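 “2% carrageenan in […]” for “rabbit antirat serum”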

Rattus norvegicus [15] = assay: Tested for acute anti-inflammatory activity of the antirat serum-induced edema in rats at dose of 30 mg/kg at time interval- 4 hr; type: functional; summary of the method: as §1
Rattus norvegicus [16] = assay: Tested for acute anti-inflammatory activity of carrageenan-induced foot edema in rats at dose of 100 mg/kg at time interval- 1 hr; type: functional
Summary of the method: as §1, with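 “2% carrageenan in […]” for “rabbit antirat serum”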

Rattus norvegicus [17] = assay: Tested for acute anti-inflammatory activity of the antirat serum-induced edema in rats at dose of 30 mg/kg at time interval- 3h; type: functional; summary of the method: as §1
Rattus norvegicus [18] = assay: Tested for acute anti-inflammatory activity of the antirat serum-induced edema in rats at dose of 3 mg/kg at time interval- 3h; type: functional; summary of the method: as §1
Rattus norvegicus [19] = assay: Tested for acute anti-inflammatory activity of the antirat serum-induced edema in rats at dose of 100 mg/kg at time interval- 3h; type: functional; summary of the method: as §1
Rattus norvegicus [20] = assay: Tested for acute anti-inflammatory activity of carrageenan-induced foot edema in rats at dose of 3 mg/kg at time interval- 4 hr; type: functional
Summary of the method: as §1, with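 “2% carrageenan in […]” for “rabbit antirat serum”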

Rattus norvegicus [21] = assay: Tested for acute anti-inflammatory activity of carrageenan-induced foot edema in rats at dose of 30 mg/kg at time interval- 1 hr; type: functional
Summary of the method: as §1, with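 “2% carrageenan in […]” for “rabbit antirat serum”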

Rattus norvegicus [22] = assay: Tested for acute anti-inflammatory activity of carrageenan-induced foot edema in rats at dose of 30 mg/kg at time interval- 4 hr; type: functional
Summary of the method: as §1, with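 “2% carrageenan in […]” for “rabbit antirat serum”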

Rattus norvegicus [23] = assay: Tested for acute anti-inflammatory activity of carrageenan-induced foot edema in rats at dose of 3 mg/kg at time interval- 2 hr; type: functional
Summary of the method: as §1, with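 “2% carrageenan in […]” for “rabbit antirat serum”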

Rattus norvegicus [24] = assay: Tested for acute anti-inflammatory activity of carrageenan-induced foot edema in rats at dose of 100 mg/kg at time interval- 4 hr; type: functional
Summary of the method: as §1, with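 “2% carrageenan in […]” for “rabbit antirat serum”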

Rattus norvegicus [25] = assay: Tested for acute anti-inflammatory activity of the antirat serum-induced edema in rats at dose of 100 mg/kg at time interval- 2 hr; type: functional; summary of the method: as §1
Rattus norvegicus [26] = assay: Tested for acute anti-inflammatory activity of carrageenan-induced foot edema in rats at dose of 100 mg/kg at time interval- 3h; type: functional
Summary of the method: as §1, with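 “2% carrageenan in […]” for “rabbit antirat serum”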

Rattus norvegicus [27] = assay: Tested for acute anti-inflammatory activity of the antirat serum-induced edema in rats at dose of 3 mg/kg at time interval- 0.5 hr; type: functional; summary of the method: as §1
Rattus norvegicus [28] = assay: Tested for acute anti-inflammatory activity of carrageenan-induced foot edema in rats at dose of 3 mg/kg at time interval- 0.5 hr; type: functional
Summary of the method: as §1, with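 “2% carrageenan in […]” for “rabbit antirat serum”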

Rattus norvegicus [29] = assay: Tested for acute anti-inflammatory activity of carrageenan-induced foot edema in rats at dose of 30 mg/kg at time interval- 0.5 hr; type: functional
Summary of the method: as §1, with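 “2% carrageenan in […]” for “rabbit antirat serum”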

Rattus norvegicus [30] = assay: Tested for acute anti-inflammatory activity of the antirat serum-induced edema in rats at dose of 30 mg/kg at time interval- 0.5 hr; type: functional; summary of the method: as §1
Rattus norvegicus [31] = assay: Tested for acute anti-inflammatory activity of the antirat serum-induced edema in rats at dose of 100 mg/kg at time interval- 4 hr; type: functional; summary of the method: as §1
Rattus norvegicus [32] = assay: Tested for acute anti-inflammatory activity of carrageenan-induced foot edema in rats at dose of 100 mg/kg at time interval- 2 hr; type: functional
Summary of the method: as §1, with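 “2% carrageenan in […]” for “rabbit antirat serum”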

[33] = Inhibition of spontaneous lipid peroxidation at 10e-5 M in rat brain homogenate
[34] = Inhibition of [Fe(2+)]/ascorbate-induced lipid peroxidation at 10e-5 M in rat brain homogenate

Row | SMILES | inhibition in vivo at 30 mg/kg (Rattus norvegicus [1]) [%] | inhibition in vivo at 100 mg/kg (Rattus norvegicus [2]) [%] | inhibition in vivo at 3 mg/kg (Rattus norvegicus [3]) [%] | inhibition in vivo at 3 mg/kg (Rattus norvegicus [4]) [%] | inhibition in vivo at 3 mg/kg (Rattus norvegicus [5]) [%] | inhibition in vivo at 100 mg/kg (Rattus norvegicus [6]) [%] | inhibition in vivo at 30 mg/kg (Rattus norvegicus [7]) [%] | inhibition in vivo at 3 mg/kg (Rattus norvegicus [8]) [%] | GSH-Px activity [9] | GSH-Px activity [10] | inhibition in vivo at 3 mg/kg (Rattus norvegicus [11]) [%] | inhibition in vivo at 100 mg/kg (Rattus norvegicus [12]) [%] | inhibition in vivo at 30 mg/kg (Rattus norvegicus [13]) [%] | inhibition in vivo at 30 mg/kg (Rattus norvegicus [14]) [%] | inhibition in vivo at 30 mg/kg (Rattus norvegicus [15]) [%] | inhibition in vivo at 100 mg/kg (Rattus norvegicus [16]) [%] | inhibition in vivo at 30 mg/kg (Rattus norvegicus [17]) [%] | inhibition in vivo at 3 mg/kg (Rattus norvegicus [18]) [%] | inhibition in vivo at 100 mg/kg (Rattus norvegicus [19]) [%] | inhibition in vivo at 3 mg/kg (Rattus norvegicus [20]) [%] | other results
1 | O=c1c2ccccc2[se]n1-c1ccccc1 [EBSELEN] | -3.8 | 15.9 | -1.1 | 2.3 | -2.6 | 4.9 | 8.2 | 29.1 | 100 | 100 | 21.4 | -93.6 | 10.2 | -4.1 | 7.9 | 26.9 | 3.7 | -6.6 | 16.7 | 13.5 | inhibition in vivo at 30 mg/kg (Rattus norvegicus [21]): 47.5%; inhibition in vivo at 30 mg/kg (Rattus norvegicus [22]): -7.5%; inhibition in vivo at 3 mg/kg (Rattus norvegicus [23]): 30.3%; inhibition in vivo at 100 mg/kg (Rattus norvegicus [24]): 0.6%; inhibition in vivo at 100 mg/kg (Rattus norvegicus [25]): 22%; inhibition in vivo at 100 mg/kg (Rattus norvegicus [26]): 13.7%; inhibition in vivo at 3 mg/kg (Rattus norvegicus [27]): -9.8%; inhibition in vivo at 3 mg/kg (Rattus norvegicus [28]): -63.5%; inhibition in vivo at 30 mg/kg (Rattus norvegicus [29]): -54%; inhibition in vivo at 30 mg/kg (Rattus norvegicus [30]): -19.6%; inhibition in vivo at 100 mg/kg (Rattus norvegicus [31]): 16.3%; inhibition in vivo at 100 mg/kg (Rattus norvegicus [32]): 18.4%
2 | Nc1ccc(C(=O)c2ccccc2)cc1[Se][Se]c1cc(C(=O)c2ccccc2)ccc1N | -18.2 | 7.2 | -3.3 | -7.9 | 4.8 | -37.5 | 0.7 | 39 | 261 | 300 | 32.9 | -27 | 18.7 | 13.7 | 5.5 | 40.4 | -3.7 | 0.2 | -3.9 | 18.2 | inhibition [33]: 87%; inhibition [34]: 95%; inhibition in vivo at 30 mg/kg (Rattus norvegicus [21]): 43.3%; inhibition in vivo at 30 mg/kg (Rattus norvegicus [22]): 8.5%; inhibition in vivo at 3 mg/kg (Rattus norvegicus [23]): 45%; inhibition in vivo at 100 mg/kg (Rattus norvegicus [24]): 5%; inhibition in vivo at 100 mg/kg (Rattus norvegicus [25]): 4.9%; inhibition in vivo at 100 mg/kg (Rattus norvegicus [26]): 9.2%; inhibition in vivo at 3 mg/kg (Rattus norvegicus [27]): -16.8%; inhibition in vivo at 3 mg/kg (Rattus norvegicus [28]): -33.3%; inhibition in vivo at 30 mg/kg (Rattus norvegicus [29]): -20.6%; inhibition in vivo at 30 mg/kg (Rattus norvegicus [30]): -23.4%; inhibition in vivo at 100 mg/kg (Rattus norvegicus [31]): 2%; inhibition in vivo at 100 mg/kg (Rattus norvegicus [32]): 29.2%
3 | O=C(c1ccccc1)c1ccc2[nH]c(=O)[se]c2c1 | 5.3 | 6 | -10.7 | -16.7 | -1.4 | -0.5 | 25.6 | -7.8 | 0 | 0 | 27.5 | -76.2 | 31.7 | 35.6 | 25.2 | 9.9 | 19.7 | -14.1 | 18 | 9.6 | inhibition [33]: 0%; inhibition [34]: -3%; inhibition in vivo at 30 mg/kg (Rattus norvegicus [21]): 14.2%; inhibition in vivo at 30 mg/kg (Rattus norvegicus [22]): 26.1%; inhibition in vivo at 3 mg/kg (Rattus norvegicus [23]): 27.8%; inhibition in vivo at 100 mg/kg (Rattus norvegicus [24]): 55.5%; inhibition in vivo at 100 mg/kg (Rattus norvegicus [25]): 12.7%; inhibition in vivo at 100 mg/kg (Rattus norvegicus [26]): 58.5%; inhibition in vivo at 3 mg/kg (Rattus norvegicus [27]): -41.8%; inhibition in vivo at 3 mg/kg (Rattus norvegicus [28]): -42.9%; inhibition in vivo at 30 mg/kg (Rattus norvegicus [29]): -22.2%; inhibition in vivo at 30 mg/kg (Rattus norvegicus [30]): -9.8%; inhibition in vivo at 100 mg/kg (Rattus norvegicus [31]): 19.3%; inhibition in vivo at 100 mg/kg (Rattus norvegicus [32]): 51.6%
